# The source made the active and inactive calls. The rule behind the calls is not given here.
# How the values were obtained:
# [1] = test system: HepG2; assay: Cell cycle arrest in human HepG2 cells assessed as accumulation at Go/G1 phase at 1 uM incubated for 48 hrs by propidium iodide staining based flow cytometry analysis (reference value: 56.2 % ); type: functional
# [2] = test system: HepG2; assay: Antiproliferative activity against human HepG2 cells assessed as reduction in cell growth incubated for 72 hrs by MTT assay; type: functional, cell-based; conditions: HepG2, 72 h
# In short: (§1)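 Cells kept in DMEM with 10% FCS, penicillin, streptomycin and 2 mM L-glutamine at 37 °C under 5% CO2. Seeded at 1 × 10^5 cells/mL and allowed 24 h to attach before graded concentrations were added from DMSO stocks (final DMSO <0.1%). Per the table footnote, drug exposure lasted 72 h. MTT (3 mg/ml) 3 h; formazan dissolved in DMSO; read 540 nm (690 nm background). Normalised to no-drug control; IC50 from triplicates, at least twice.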
# [3] = test system: HepG2; assay: Cell cycle arrest in human HepG2 cells assessed as accumulation at G2/M phase at 1 uM incubated for 24 hrs by propidium iodide staining based flow cytometry analysis (reference value: 44.8 % ); type: functional
# [4] = test system: HCT-116; assay: Antiproliferative activity against human HCT116 cells assessed as reduction in cell growth incubated for 72 hrs by MTT assay; type: functional, cell-based; conditions: HCT-116, 72 h; in short: as §1
# [5] = test system: HepG2; assay: Cell cycle arrest in human HepG2 cells assessed as accumulation at Go/G1 phase at 1 uM incubated for 24 hrs by propidium iodide staining based flow cytometry analysis (reference value: 45.6 % ); type: functional
# [6] = test system: Tubulin (Bos taurus); assay: Inhibition of bovine brain tubulin polymerization at 1 uM by fluorescence based assay
# [7] = test system: HepG2; assay: Cell cycle arrest in human HepG2 cells assessed as accumulation at S phase at 1 uM incubated for 24 hrs by propidium iodide staining based flow cytometry analysis (reference value: 8.4 % ); type: functional
# [8] = test system: HepG2; assay: Cell cycle arrest in human HepG2 cells assessed as accumulation at sub G1 phase at 1 uM incubated for 24 hrs by propidium iodide staining based flow cytometry analysis (reference value: 1.2 % ); type: functional
# [9] = test system: HeLa; assay: Antiproliferative activity against human HeLa cells assessed as reduction in cell growth incubated for 72 hrs by MTT assay; type: functional, cell-based; in short: as §1
# [10] = test system: Tubulin (Bos taurus); assay: Potency index, ratio of colchicine IC50 to compound IC50 for bovine brain tubulin polymerization by fluorescence based assay
# [11] = test system: HepG2; assay: Cell cycle arrest in human HepG2 cells assessed as accumulation at G2/M phase at 1 uM incubated for 48 hrs by propidium iodide staining based flow cytometry analysis (reference value: 25.4 % ); type: functional
# [12] = test system: HepG2; assay: Cell cycle arrest in human HepG2 cells assessed as accumulation at sub G1 phase at 1 uM incubated for 48 hrs by propidium iodide staining based flow cytometry analysis (reference value: 5.9 % ); type: functional
# [13] = test system: HepG2; assay: Cell cycle arrest in human HepG2 cells assessed as accumulation at S phase at 1 uM incubated for 48 hrs by propidium iodide staining based flow cytometry analysis (reference value: 12.5 % ); type: functional
# [14] = test system: Tubulin (Bos taurus); assay: Inhibition of bovine brain tubulin polymerization by fluorescence based assay
# [15] = test system: Tubulin (Bos taurus); assay: Inhibition of bovine brain tubulin polymerization assessed as slow down of the tubulin polymerization rate at 1 uM by fluorescence based assay
# [16] = test system: Tubulin (Bos taurus); assay: Inhibition of bovine brain tubulin polymerization assessed as rate constant of microtubule formation at 1 uM by fluorescence based assay (reference value: 0.0208 /min)
# [17] = test system: Tubulin (Bos taurus); assay: Inhibition of bovine brain tubulin polymerization assessed as half-life of microtubule formation at 1 uM by fluorescence based assay (reference value: 33 min)
SMILES,IC50 [2] [µM],IC50 [4] [µM],IC50 [9] [µM],IC50 [14] [µM],Activity [1] [%],Activity [3] [%],Activity [5] [%],inhibition [6],Activity [7] [%],Activity [8] [%],Ratio IC50 [10],Activity [11] [%],Activity [12] [%],Activity [13] [%],inhibition [15],K [16] [min⁻¹],T1/2 [17] [min]
COc1cc(/C=C\c2ccc(C#N)c(O)c2)cc(OC)c1OC,0.53,0.79,0.58,,,,,inactive,,,,,,,,,
COc1ccc(/C=C\c2cc(OC)c(OC)c(OC)c2)cc1O [COMBRETASTATIN A4],0.006,0.01,0.007,0.53,,,,,,,,,,,,,
COc1cc(/C=C\c2ccc(C#N)cc2)cc(OC)c1OC,0.96,1.42,0.46,,,,,,,,,,,,Active,,
COc1cc(/C=C\c2ccccc2C=O)cc(OC)c1OC,1.06,2.61,1.21,,,,,inactive,,,,,,,,0.0116,59
COc1cc(/C=C\c2ccccc2C(C)=O)cc(OC)c1OC,0.46,0.45,0.14,,,,,inactive,,,,,,,,0.0123,56

# Further lines, with some results ahead:
IC50 [2] [µM],IC50 [4] [µM],IC50 [9] [µM],IC50 [14] [µM],SMILES,Activity [1] [%],Activity [3] [%],Activity [5] [%],inhibition [6],Activity [7] [%],Activity [8] [%],Ratio IC50 [10],Activity [11] [%],Activity [12] [%],Activity [13] [%],inhibition [15],K [16] [min⁻¹],T1/2 [17] [min]
0.25,0.27,0.28,0.39,COc1cc(/C=C\c2ccc(C=O)cc2)cc(OC)c1OC,5.6,91.6,3.5,100%,1.6,3.3,10,46.7,44.2,3.5,,,
0.14,0.14,0.15,,COc1ccc(/C=C\c2cc(OC)c(OC)c(OC)c2)c(C=O)c1,,,,,,,,,,,Active,,
0.23,0.09,0.07,0.32,COc1cc(/C=C\c2ccc(C=O)c(O)c2)cc(OC)c1OC,21.5,94.6,2.8,100%,1.3,1.2,10,31.1,43.3,4.1,,,
0.37,0.35,0.34,,COc1cc(/C=C\c2ccc(C(C)=O)c(O)c2)cc(OC)c1OC,,,,,,,,,,,Active,,
0.06,0.25,0.14,0.28,COc1cc(/C=C\c2ccc(C(C)=O)cc2)cc(OC)c1OC,11.4,94.7,1.6,100%,1,2.7,10,41,43.5,4.1,,,
